Results on ten compounds are retold here after ChEMBL document CHEMBL1799988, “Novel chalcone derivatives as potent Nrf2 activators in mice and human lung epithelial cells” (J Med Chem, 2011).

Series [1] deals with T1, Nuclear factor erythroid 2-related factor 2 (Homo sapiens) (UniProt Q16236).
T1 sequence (whole entry): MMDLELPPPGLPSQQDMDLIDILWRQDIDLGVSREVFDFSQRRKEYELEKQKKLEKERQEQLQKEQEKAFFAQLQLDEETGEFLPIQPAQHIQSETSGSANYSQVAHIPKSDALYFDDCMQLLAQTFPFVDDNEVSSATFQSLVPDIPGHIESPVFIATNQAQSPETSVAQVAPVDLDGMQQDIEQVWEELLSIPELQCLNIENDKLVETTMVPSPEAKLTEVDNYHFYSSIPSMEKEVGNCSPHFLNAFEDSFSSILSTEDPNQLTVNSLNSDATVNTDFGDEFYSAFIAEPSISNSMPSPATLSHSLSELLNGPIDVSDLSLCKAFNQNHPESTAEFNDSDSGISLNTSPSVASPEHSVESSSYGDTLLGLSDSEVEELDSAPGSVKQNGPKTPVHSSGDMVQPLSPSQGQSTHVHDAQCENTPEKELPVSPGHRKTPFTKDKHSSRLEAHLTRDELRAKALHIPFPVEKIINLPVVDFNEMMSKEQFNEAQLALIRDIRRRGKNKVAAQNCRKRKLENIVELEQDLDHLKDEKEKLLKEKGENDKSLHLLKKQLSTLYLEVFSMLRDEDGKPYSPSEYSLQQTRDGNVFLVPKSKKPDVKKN
Briefly: Induction of Nrf2-mediated GCLM gene expression in human BEAS2B cells at […] 24 hrs by RT-PCR analysis. Format: functional, cell-based. Summed up: (§1)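 Beas-2B cells co-incubated with 10 µM compound with or without N-acetylcysteine (10 mM); cells harvested 24 h later. GCLM, NQO1 and HO-1 mRNA quantified by TaqMan qRT-PCR, normalized to β-actin. Representative of 3 independent experiments, triplicate wells.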

For series [2], the target named is T1, Nuclear factor erythroid 2-related factor 2 (Homo sapiens). In words: Induction of Nrf2-mediated NQO1 gene expression in human BEAS2B cells at […] 24 hrs by RT-PCR analysis. Format: functional, cell-based. Summed up: as §1
Series [3] has the same target. In words: Induction of Nrf2-mediated HO1 gene expression in human BEAS2B cells at […] 24 hrs by RT-PCR analysis. Type of series: functional, cell-based. Summed up:
as §1

The target is the same in series [4]. In words: Induction of Nrf2-mediated GCLM gene expression in human BEAS2B cells at 10 uM after 16 hrs by RT-PCR analysis relative to untreated control. Format: functional, cell-based. Summed up:
(§2)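 Beas-2B cells (DMEM:F12, 10% FBS) plated 24 h, then exposed to 10 µM compound in DMSO (final ≤0.1%) for 16 h; sulforaphane as positive control. Total RNA extracted, reverse transcribed with random hexamers, GCLM and NQO1 mRNA quantified by TaqMan qRT-PCR, fold change vs DMSO. Representative of 3 independent experiments, quadruplicate wells.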

For series [5] the target is unchanged. In words: Induction of Nrf2-mediated NQO1 gene expression in human BEAS2B cells at 10 uM after 16 hrs by RT-PCR analysis relative to untreated control. Type of series: functional, cell-based. The essentials:
as §2

Series [6] is described as follows: Cytotoxicity against human BEAS2B cells assessed as cell viability after 24 hrs by MTT assay. Format: cell-based, BEAS-2B. Also noted: concentration or dose not given beside the values. Particulars: read-out: Activity. The essentials: (§3)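 Beas-2B cells treated with compound or DMSO vehicle (0.1%) for 24 h; MTT (5 mg/ml in serum-free medium) added for the last 4 h, formazan dissolved in DMSO after PBS wash, absorbance read at 570 nm. Viability also checked by trypan blue exclusion.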

Series [7] concerns Mus musculus. In words: Induction of Nrf2-mediated GCLM gene expression in small intestine of C57BL/6 mouse at 50 mg/kg, po administered as single dose measured after 24 hrs by RT-PCR analysis related to control. Format: functional. The essentials: (§4)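 Male C57BL/6 mice (7 weeks, AIN 76A diet; n=4) given a single 50 mg/kg oral gavage of compound, sulforaphane, or vehicle (10% DMSO + 10% Cremophor EL + 80% PBS). Small intestine harvested 24 h later; GCLM and NQO1 mRNA measured by TaqMan qRT-PCR with β-actin normalization.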

The subject of series [8] is Mus musculus. In words: Induction of Nrf2-mediated NQO1 gene expression in small intestine of C57BL/6 mouse at 50 mg/kg, po administered as single dose measured after 24 hrs by RT-PCR analysis related to control. Type of series: functional. Summed up:
as §4

For series [9], the system named is Mus musculus. In words: Induction of Nrf2-mediated GCLM gene expression in small intestine of C57BL/6 mouse at 50 mg/kg, po administered as single dose measured after 24 hrs by RT-PCR analysis related to sulforaphane. Type of series: functional. Summed up:
as §4

In series [10] the test system is Mus musculus. Briefly: Induction of Nrf2-mediated NQO1 gene expression in small intestine of C57BL/6 mouse at 50 mg/kg, po administered as single dose measured after 24 hrs by RT-PCR analysis related to sulforaphane. Format: functional. Summed up: as §4
Series [11] deals with T1, Nuclear factor erythroid 2-related factor 2 (Homo sapiens). In words: Induction of Nrf2-mediated NQO1 gene expression in human BEAS2B cells overexpressing ARE luciferase reporter plasmid after 16 hrs by chemiluminescence assay. Format: functional, cell-based. Summed up:
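Beas-2B cells stably transfected with NQO1-ARE luciferase reporter (blasticidin 6 µg/ml selection) seeded at 10,000 cells/well for 16 h, then exposed to graded compound concentrations or DMSO for 16 h. Luciferase activity read by chemiluminescence as relative luminescence intensity. Representative of 3 independent experiments, quadruplicate wells.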
(A reporter such as luciferase makes a cellular process visible.)

Series [12] shares this target. Briefly: Induction of Nrf2-mediated GCLM mRNA expression in human BEAS2B cells after 24 hrs by RT-PCR analysis. Format: functional, cell-based. Summed up: (§5)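 Beas-2B cells exposed for 24 h to 2.5, 5, 10 or 20 µM compound in DMSO (final ≤0.1%), sulforaphane as comparator. GCLM, NQO1 and HO1 mRNA measured by TaqMan qRT-PCR, normalized to β-actin. Representative of 3 independent experiments, triplicate wells.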

Series [13] shares this target. In words: Induction of Nrf2-mediated NQO1 mRNA expression in human BEAS2B cells after 24 hrs by RT-PCR analysis. Type of series: functional, cell-based. Summed up:
as §5

Series [14] shares this target. In words: Induction of Nrf2-mediated HO1 mRNA expression in human BEAS2B cells after 24 hrs by RT-PCR analysis. Type of series: functional, cell-based. Summed up: as §5
The target is the same in series [15]. In words: Induction of Nrf2-mediated GCLM mRNA expression in human BEAS2B cells at 20 uM after 24 hrs by RT-PCR analysis. Type of series: functional, cell-based. Summed up: as §5
A short description of series [16]: Cytotoxicity against human BEAS2B cells assessed as cell viability at 20 uM after 24 hrs by MTT assay relative to sulforaphane. Type of series: cell-based. The following applies: beas-2b. Summed up: as §3
Series [17] concerns the target T1, Nuclear factor erythroid 2-related factor 2 (Homo sapiens). In words: Induction of Nrf2-mediated HO1 mRNA expression in human BEAS2B cells at 10 uM after 24 hrs by RT-PCR analysis relative to sulforaphane. Type of series: functional, cell-based.
Series [18] has the same target. In words: Induction of Nrf2-mediated HO1 mRNA expression in human BEAS2B cells at 10 uM after 6 hrs by RT-PCR analysis relative to sulforaphane. Format: functional, cell-based. The essentials: (§6)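 Time course in Beas-2B cells at 10 µM compound: GCLM, NQO1 and HO-1 mRNA measured 6, 12, 24 and 48 h after treatment by TaqMan qRT-PCR, β-actin normalization. Representative of 3 independent experiments, triplicate wells.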

For series [19] the target is unchanged. Briefly: Induction of Nrf2-mediated GCLM mRNA expression in human BEAS2B cells at 10 uM after 6 hrs by RT-PCR analysis. Type of series: functional, cell-based. Summed up:
as §6

For series [20] the target is unchanged. Briefly: Induction of Nrf2-mediated HO1 mRNA expression in human BEAS2B cells at 10 uM after 48 hrs by RT-PCR analysis relative to sulforaphane. Type of series: functional, cell-based. The essentials:
as §6

For series [21] the target is unchanged. In words: Induction of Nrf2-mediated GCLM mRNA expression in human BEAS2B cells at 10 uM after 48 hrs by RT-PCR analysis. Format: functional, cell-based. The essentials: as §6
Series [22] shares this target. Briefly: Induction of Nrf2-mediated NQO1 mRNA expression in human BEAS2B cells at 10 uM after 24 hrs by RT-PCR analysis relative to sulforaphane. Format: functional, cell-based.
Series [23] has the same target. In words: Induction of Nrf2-mediated NQO1 mRNA expression in human BEAS2B cells at 10 uM after 48 hrs by RT-PCR analysis relative to sulforaphane. Format: functional, cell-based. Summed up:
as §6

For series [24] the target is unchanged. In words: Induction of Nrf2-mediated GCLM gene expression in human BEAS2B cells at 10 uM after 24 hrs by RT-PCR analysis in presence of 10 mM N-acetylcysteine. Type of series: functional, cell-based. The essentials:
as §1

The target is the same in series [25]. In words: Induction of Nrf2-mediated NQO1 gene expression in human BEAS2B cells at 10 uM after 24 hrs by RT-PCR analysis in presence of 10 mM N-acetylcysteine. Format: functional, cell-based. The essentials: as §1
The target is the same in series [26]. In words: Induction of Nrf2-mediated HO1 gene expression in human BEAS2B cells at 10 uM after 24 hrs by RT-PCR analysis in presence of 10 mM N-acetylcysteine. Format: functional, cell-based. The essentials: as §1
The target is the same in series [27]. In words: Induction of Nrf2-mediated NQO1 mRNA expression in human BEAS2B cells at 20 uM after 24 hrs by RT-PCR analysis.

Active and inactive are the calls of the source. The calls are words filed in the database; no cut-off is given here.

For `CC(=O)N[C@@H](CS)C(=O)O`, the result in [1], in series [2] and in series [3] was inactive.

For `O=C(/C=C/c1ccccc1C(F)(F)F)c1ccccc1`, the fold change (FC) in series [4] was found to be 5; in series [5], 5.3. In addition, the viability at 24 h in series [6] is 145%. Besides, the result in series [7] and in series [8] was Active.

In the case of `COc1ccc(C(=O)/C=C/c2ccccc2C(F)(F)F)c(OC)c1`, the fold change (FC) in series [4] came out at 5.4; in series [5], 4.5. For the same compound, the viability at 24 h in series [6] was 105%. In addition, the result in series [7] and in [8] was Active.

In the case of `C[S+]([O-])CCCCN=C=S` (configuration not stated) [SULFORAPHANE], the figures for the fold change (FC) in series [4] and in series [5] were 2.7 and 3.6, respectively. Also, in series [6], the viability at 24 h is 97.3%. In addition, the result in [7] and in series [8] was Active.

On to `COc1cc(OC)c(C(=O)/C=C/c2ccccc2C(F)(F)F)c(OC)c1`, for which the fold change (FC) in [4] stood at 4.4; in [5], 4.3. For the same compound, in series [6], the viability at 24 h worked out at 145%. Also, the outcome in [7] and in [8] was Active.

As for `COc1ccc(C(=O)/C=C/c2ccccc2C(F)(F)F)c(OC)c1OC`, the fold change (FC) in series [4] is 5.4; in series [5] it was 4.1. Besides, the viability at 24 h in series [6] is 102%. Also, the outcome in [7] and in [8] was Active.

Consider `COc1ccccc1C(=O)/C=C/c1ccccc1C(F)(F)F`, for which the fold change (FC) in [4] is 4.5; in series [5], 4.6; in series [7] it was 6; in series [9], 3; in [8], 10; in series [10] it was 5. For the same compound, the fold change (FC) in [15] was found to be 5; in [17], 6; in series [18], 150; in series [19], 7; in series [27], 10. The viability at 24 h in series [6] was 101%. In addition, the Activity entry in [11] was “Dose-dependent effect”; in series [12], “Dose-dependent effect”; in series [13] it was “Dose-dependent effect”; in [14], “Dose-dependent effect”; in [16], “Non-toxic”. Besides, the result in series [20] and in [21] was inactive. Further, the result in [22], in series [23], in series [24], in series [25] and in [26] was Active.

For `COc1ccc(C(=O)/C=C/c2ccccc2C(F)(F)F)cc1`, the fold change (FC) in series [4] was 5.4; in series [5] it was 4.6. The viability at 24 h in series [6] was 96%. In addition, the outcome in [7] and in [8] was Active.

With `COc1cccc(OC)c1C(=O)/C=C/c1ccccc1C(F)(F)F`, the fold change (FC) was 5.7 in series [4] and 5.3 in [5]. Also, the viability at 24 h in series [6] was found to be 101%. Besides, the result in series [7] and in [8] was Active.

On to `COc1cccc(C(=O)/C=C/c2ccccc2C(F)(F)F)c1`, for which the fold change (FC) stood at 5.6 in [4] and 4.3 in [5]. Also, the viability at 24 h in [6] amounted to 96.6%. The outcome in series [7] and in series [8] was Active.
